Assay results from ChEMBL document CHEMBL1142421, “Synthesis and inhibitory activity of oligosaccharide thiazolines as a class of mechanism-based inhibitors for endo-beta-N-acetylglucosaminidases” (Bioorg Med Chem, 2008).
Calls of active or inactive are those of the source. The calls are words filed in the database; no cut-off is given here.

Columns and labels:
[1] = molecular target: T1, Endo-beta-N-acetylglucosaminidase (Arthrobacter protophormiae, UniProt Q9ZB22); test: Inhibition of Arthrobacter protophormiae endo-beta-N-acetylglucosaminidase after 5 mins by HPAEC-PED method; design: species or system Glutamicibacter protophormiae
T1 sequence (Q9ZB22 whole entry): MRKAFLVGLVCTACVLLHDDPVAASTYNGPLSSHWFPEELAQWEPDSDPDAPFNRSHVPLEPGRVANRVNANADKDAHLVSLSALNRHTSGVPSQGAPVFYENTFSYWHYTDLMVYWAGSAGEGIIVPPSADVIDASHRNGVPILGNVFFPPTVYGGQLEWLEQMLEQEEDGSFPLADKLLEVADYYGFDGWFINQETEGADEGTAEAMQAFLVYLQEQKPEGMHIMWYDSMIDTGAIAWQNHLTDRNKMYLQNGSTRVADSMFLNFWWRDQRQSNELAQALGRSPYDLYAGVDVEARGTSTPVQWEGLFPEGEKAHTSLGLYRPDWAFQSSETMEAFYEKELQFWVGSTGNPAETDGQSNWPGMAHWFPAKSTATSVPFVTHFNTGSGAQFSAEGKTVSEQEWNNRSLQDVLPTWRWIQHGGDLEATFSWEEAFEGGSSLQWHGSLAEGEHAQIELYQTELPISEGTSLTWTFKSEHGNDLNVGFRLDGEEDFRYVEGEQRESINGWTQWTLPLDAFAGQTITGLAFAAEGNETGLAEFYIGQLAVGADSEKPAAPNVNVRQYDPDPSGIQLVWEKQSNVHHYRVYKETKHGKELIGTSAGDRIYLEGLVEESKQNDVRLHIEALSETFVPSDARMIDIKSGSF
Outline: (§1)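 Man9GlcNAc2Asn (500 μM) as substrate in 50 mM phosphate buffer pH 6.5. Limited enzyme is incubated with or without serial dilutions of thiazoline at 30°C for 5 min. Reaction stopped by heating at 100°C for 3 min. Man9GlcNAc hydrolysis product quantified by HPAEC-PED.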

[2] = Inhibition of Mucor hiemalis endo-beta-N-acetylglucosaminidase after 5 mins by HPAEC-PED method; outline: as §1
Flavobacterium sp. [3] = test: Inhibition of Flavobacterium sp. endo-beta-N-acetylglucosaminidase at 100 uM after 5 mins by HPAEC-PED method
Outline: (§2)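 Endo-Fsp assay uses Man5GlcNAc2Asn as substrate in 50 mM phosphate buffer pH 6.5. Limited enzyme is incubated with or without thiazoline at 30°C for 5 min, then heated at 100°C for 3 min to stop. Hydrolytic product quantified by HPAEC-PED.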

[4] = molecular target: T2, Endo-beta-N-acetylglucosaminidase (Arthrobacter protophormiae) (UniProt Q9ZB22); test: Inhibition of Arthrobacter protophormiae endo-beta-N-acetylglucosaminidase upto 500 uM after 5 mins by HPAEC-PED method; conditions: Glutamicibacter protophormiae; outline: as §1
T2 sequence (whole entry): T1 sequence (Q9ZB22 whole entry)

Mucor hiemalis = test: Inhibition of Mucor hiemalis endo-beta-N-acetylglucosaminidase upto 500 uM after 5 mins by HPAEC-PED method; outline: as §1
Flavobacterium sp. [5] = test: Inhibition of Flavobacterium sp. endo-beta-N-acetylglucosaminidase at 1uM after 5 mins by HPAEC-PED method; outline: as §2
[6] = molecular target: T3, Cytosolic endo-beta-N-acetylglucosaminidase (Homo sapiens, UniProt Q8NFI3); test: Inhibition of human endo-beta-N-acetylglucosaminidase expressed in Hek293 cells after 3 mins; format: cell-based
T3 sequence (Q8NFI3 whole entry): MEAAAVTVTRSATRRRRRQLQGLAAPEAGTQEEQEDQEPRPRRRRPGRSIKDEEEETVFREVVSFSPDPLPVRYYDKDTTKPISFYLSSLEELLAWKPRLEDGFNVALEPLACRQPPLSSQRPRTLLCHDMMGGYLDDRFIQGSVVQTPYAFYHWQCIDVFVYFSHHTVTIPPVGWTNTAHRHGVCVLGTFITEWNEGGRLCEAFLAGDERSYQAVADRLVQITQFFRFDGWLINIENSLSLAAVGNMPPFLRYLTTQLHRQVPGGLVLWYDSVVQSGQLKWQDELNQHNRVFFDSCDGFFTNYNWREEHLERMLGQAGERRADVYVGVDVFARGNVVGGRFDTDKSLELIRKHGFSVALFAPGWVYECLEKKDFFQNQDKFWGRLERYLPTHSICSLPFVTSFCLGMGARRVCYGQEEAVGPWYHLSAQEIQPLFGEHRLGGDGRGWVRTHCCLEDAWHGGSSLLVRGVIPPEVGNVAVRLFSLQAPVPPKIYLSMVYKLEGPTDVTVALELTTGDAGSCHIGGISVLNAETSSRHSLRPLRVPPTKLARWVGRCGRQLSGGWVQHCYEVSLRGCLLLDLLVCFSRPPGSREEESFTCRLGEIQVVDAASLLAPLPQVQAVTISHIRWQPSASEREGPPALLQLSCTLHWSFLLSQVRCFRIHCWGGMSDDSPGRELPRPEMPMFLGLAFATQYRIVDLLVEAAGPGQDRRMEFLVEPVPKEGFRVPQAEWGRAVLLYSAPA
Outline: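 Enzyme source: HEK293 cells transfected with pcDNA-hENGase, extracted 48 h later in Hepes-KOH pH 7.0 with protease inhibitors. The 100,000 × g soluble fraction was assayed in 40 mM Mes-NaOH pH 6.1 with 1 μM Man9GlcNAc2-PA and inhibitor from 10 mM to 0.1 μM, 3 min at 37°C. Reaction stopped by boiling; product quantified by C18 HPLC.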

Row | Structure (SMILES) | IC50 [1] [µM] | IC50 [2] [µM] | Activity (Flavobacterium sp. [3]) | Activity [4] | Activity (Mucor hiemalis) | inhibition (Flavobacterium sp. [5]) [%] | IC50 [6] [µM]
1 | CC1=N[C@@H]2[C@@H](O)[C@H](O[C@@H]3O[C@H](CO)[C@@H](O)[C@H](O)[C@@H]3O)[C@@H](CO)O[C@H]2S1 | 38 | 80 | inactive |  |  |  | 
2 | CC1=N[C@@H]2[C@@H](O)[C@H](O)[C@@H](CO)O[C@H]2S1 |  |  |  | inactive | inactive |  | 
3 | CC1=N[C@@H]2[C@@H](O)[C@H](O[C@@H]3O[C@H](CO[C@H]4O[C@H](CO)[C@@H](O)[C@H](O)[C@@H]4O)[C@@H](O)[C@H](O[C@@H]4O[C@H](CO)[C@@H](O)[C@H](O)[C@@H]4O)[C@@H]3O)[C@@H](CO)O[C@H]2S1 | 13 | 64 | inactive |  |  |  | 
4 | CC1=N[C@@H]2[C@@H](O)[C@H](O[C@@H]3O[C@H](CO[C@H]4O[C@H](CO[C@H]5O[C@H](CO[C@H]6O[C@H](CO)[C@@H](O)[C@H](O)[C@@H]6O)[C@@H](O)[C@H](O)[C@@H]5O)[C@@H](O)[C@H](O[C@@H]5O[C@H](CO)[C@@H](O)[C@H](O[C@@H]6O[C@H](CO)[C@@H](O)[C@H](O)[C@@H]6O)[C@@H]5O)[C@@H]4O)[C@@H](O)[C@H](O[C@@H]4O[C@H](CO)[C@@H](O)[C@H](O)[C@@H]4O[C@@H]4O[C@H](CO)[C@@H](O)[C@H](O)[C@@H]4O[C@@H]4O[C@H](CO)[C@@H](O)[C@H](O)[C@@H]4O)[C@@H]3O)[C@@H](CO)O[C@H]2S1 | 0.22 | 6 |  |  |  | 75 | 0.42
